The list is not random: actives were taken first. Their share in the collection is about 1.4%.
T cell HTS: T cell immune modulation candidate; 2C CD8+ T cell-vesicle binding, flow cytometry; active compounds read low; response (vesicle binding), % at 7 µM; actives 0.068% (n = 330,000);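 active = response, share of CD8 T cells binding vesicles, and their 90th percentile fluorescence all below set limits, cut at about 80% in these data, passing the limit was not always enough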;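 note: values below 100% mean blocked vesicle binding to the CD8+ T cells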
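Material: murine 2C transgenic CD8+ T lymphocytes / Also added: QL9-peptide-loaded Drosophila micro-vesicles bearing Ld, ICAM-1 and B7-1 / Schedule: binding step 1.5 h, 37 °C, antibody labelling 20 min, ice / Signal: flow cytometry, PE anti-B7-1 (FL2) versus Alexa647 anti-CD8 (FL8), PFA-fixed / Evaluation: percent CD8+ FL2 mean versus row control / Benchmarks: naked versus QL9-loaded vesicles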
Myeloid diff MLP: compounds promoting myeloid differentiation; actives 1% (n = 360,000); ER-HoxA9 myeloid progenitors, lysozyme-GFP differentiation, flow cytometry; calls only at 10 µM;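 active = normalized GFP-positive differentiation at or above the plate's own cutoff, the solvent-only control mean plus 3 SD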;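 note: cells exposed to compound for four days before flow analysis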
Casp6 inh: caspase-6 (human) enzyme inhibition; inhibition, % at 12.5 µM; purified caspase-6, Z-VEID-R110 cleavage fluorescence; P55212; actives 0.53% (n = 350,000);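 active = mean inhibition across replicates at least about 35%, with every replicate also reaching that limit, limit read from the data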;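 note: 0% = median of neutral control wells and 100% = no fluorescence left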
Target sequence (P55212 24-179 limits assumed): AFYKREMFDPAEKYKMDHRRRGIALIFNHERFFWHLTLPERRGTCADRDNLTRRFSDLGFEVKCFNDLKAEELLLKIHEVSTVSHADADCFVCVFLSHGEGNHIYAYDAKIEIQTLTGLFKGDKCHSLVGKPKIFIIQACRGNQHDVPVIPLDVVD
Target sequence (P55212 194-293 limits assumed): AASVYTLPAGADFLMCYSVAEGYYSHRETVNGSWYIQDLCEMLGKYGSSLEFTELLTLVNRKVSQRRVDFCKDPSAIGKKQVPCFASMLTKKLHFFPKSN
Vif inh: blocks HIV Vif function | HEK293T cells, Vif self-association by quenched fluorescence, imaging, 24 h | inhibition, % at 7.49 µM | actives 0.35% (n = 340,000) | AID 602346; in the data active = inhibition above about 50%, passing the limit was not always enough
Myeloid diff: myeloid differentiation induction | shares compounds with Myeloid diff MLP | ER-HoxA9 myeloid progenitors, GFP/Mac1 double-positive flow | actives 2% (n = 2,300) | calls only;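 active = share of green or green-and-red cells above 9 and 9% in run 1 or 4 and 3% in run 2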
GFP autofluor: counter-screen for myeloid differentiation promoters: compound fluorescence | shares compounds with Myeloid diff MLP | ER-HoxA9 myeloid progenitors, no estrogen, GFP autofluorescence flow cytometry; vehicle wells 0%, positive control 100% | fluorescence response, % (test concentration not listed) | actives 7.4% (n = 2,300) | AID 651707;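 active = over 5% cells positive for green fluorescent reporter, or over 2% positive for both it and APC stain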;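 note: range taken on the double positive population between DMSO and positive control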
The depositor's hits bear a star; i = inactive; nt = no result shown; + = active, no number.

SMILES	T cell HTS	Myeloid diff MLP	Casp6 inh	Vif inh	Myeloid diff	GFP autofluor
COc1ccc2nc3ccccc3nc2c1NC(=O)c1ccc(Br)cc1	195.7	+	-0.6	6.9	i	5.4*
CC(C)CNC(=O)COC(=O)c1ccccc1SCC(=O)NCC(C)C	290.4	i	-8.9	1.5	nt	nt
CCN1[C@@H]2c3ccc(-c4cccc(F)c4)c(=O)n3C[C@@H]2[C@@H](CO)[C@@H]1C(=O)N(C)C	nt	nt	-2.0	nt	nt	nt
Oc1ccc(N2CCN(c3nnnn3-c3ccccc3)CC2)cc1	75.2	+	-0.5	-0.2	i	0.0
CN1CCN(C(=O)C2=C[C@H](C(C)(C)C)C[C@H](OCc3ccc(CO)cc3)O2)CC1	nt	nt	-1.4	nt	nt	nt
NC(=S)NN=C(c1ccc(Br)cc1)C1CC1	nt	i	0.7	-3.0	nt	nt
CCCCc1nn(-c2cc(Cl)ccc2OC)c2c1C(=O)CC(C)(C)C2	393.6	i	1.1	-22.3	i	0.9
Cc1ccc(C(=O)ON=C2CCN(S(=O)(=O)c3ccccc3)CC2)cc1	258.6	i	nt	nt	i	0.0
Cc1cc(C(=O)O)c(CCCN)s1	339.8	i	nt	-10.5	i	0.3
COc1ccc(S(=O)(=O)NNC(=O)C23CC4CC(CC(C4)C2)C3)cc1	296.5	i	4.9	-6.4	nt	nt
CO[C@@H]1CN(C)C(=O)c2ccc(NC(=O)c3ccccc3)cc2OC[C@@H](C)N(C)C[C@H]1C	nt	nt	3.0	nt	nt	nt
CCS(=O)(=O)N1CCC2(CC1)CN(CC1CCOCC1)[C@H](CO)c1c2c2ccc(OC)cc2n1C	nt	nt	-2.6	nt	nt	nt
CN(C)C(=O)c1ccc(-c2cccc(-c3nc(C(=O)N(C)C)cc4c3[C@H](CCO)N([S@@](=O)C(C)(C)C)C4)c2)cc1	nt	nt	-0.5	nt	nt	nt
O=C(CCc1nc(-c2ccccc2F)no1)NC1CCN(Cc2ccccc2)CC1	319.4	i	nt	-5.6	i	0.0
O=C(Nc1cccc(F)c1)N[C@@H]1CC[C@H](CCNS(=O)(=O)c2cccc(Cl)c2)O[C@H]1CO	nt	nt	-8.5	nt	nt	nt
COc1cccc(NC(=O)N[C@H]2C=C[C@@H](CC(=O)Nc3ccc(-c4ccccc4)cc3)O[C@H]2CO)c1	nt	nt	4.1	nt	nt	nt
COC(=O)NNC(=O)COc1ccc2ccccc2c1Br	392.2	i	0.1	13.1	i	0.7
CC(=O)Cc1cc(=O)c2c(C)cc(O)c(C3OC(CO)C(O)C(O)C3O)c2o1 (centres undefined)	288.3	i	-0.3	8.9	i	0.0
CC(C)CC(NC(N)=O)C(=O)Nc1ccc(Oc2ccccc2)cc1 (centres undefined)	783.9	i	-2.7	6.2	i	0.0
Cc1ccccc1S(=O)(=O)N1C[C@@H](O)COC[C@H]2O[C@H](CC(=O)NCCc3ccccc3)CC[C@@H]21	nt	nt	-52.7	nt	nt	nt
CCOC(=O)c1c(C)[nH]c(C)c1C(=O)COC(=O)/C=C/c1ccccc1[N+](=O)[O-]	419.1	+	3.9	-14.0	i	0.2
N#Cc1c(-c2ccc(C(F)(F)F)cc2)cc(-c2ccccc2)[nH]c1=S	265.3	+	0.9	-5.2	i	0.0
Cn1c(=O)c2c(nc(NCc3ccco3)n2C/C=C/c2ccccc2)n(C)c1=O	205.5	i	nt	nt	i	0.0
CCOC(=O)c1c(C)[nH]c(C(=O)COC(=O)/C=C/c2ccc(O)c(OC)c2)c1C	0.0	i	nt	50.0*	i	0.0
CN(C)c1cccc(Nc2ccc(-c3ccc(OC(F)(F)F)cc3)cn2)c1	nt	+	-4.0	-5.1	i	0.0
COC(=O)C[C@@H]1C=C[C@@H](NC(=O)c2ccccc2F)[C@@H](CO)O1	nt	i	10.3	nt	i	0.0
CC1CC(C)CN(c2ccc(-n3cnnn3)cc2[N+](=O)[O-])C1 (centres undefined)	417.9	i	nt	-0.4	nt	nt
COc1cccc(-c2nnc3n2N=C(c2cc(OC)ccc2OC)CS3)c1	640.7	+	nt	-4.6	i	10.6*
NS(=O)(=O)c1ccc(-c2ccc(/C=C3\C(=O)Nc4ccccc43)o2)cc1	807.1	nt	nt	nt	nt	nt
O=C1c2cccnc2C(Nc2ccccc2)N1Cc1ccco1 (centres undefined)	349.4	i	nt	17.1	i	0.0

Source: PubChem
